Assays:
Assay type in all cases: functional
SK-OV-3 = assay: Cytotoxicity against human SKOV3 cells assessed as cell growth at 10 uM after 48 hrs by sulforhodamine B assay; settings: SK-OV-3, 48 h, read-out: Activity
HT-29 = assay: Cytotoxicity against human HT-29 cells assessed as cell growth at 10 uM after 48 hrs by sulforhodamine B assay; settings: HT-29, 48 h, read-out: Activity
NCI-H460 = assay: Cytotoxicity against human NCI-H460 cells assessed as cell growth at 10 uM after 48 hrs by sulforhodamine B assay; settings: NCI-H460, 48 h, read-out: Activity
TK-10 = assay: Cytotoxicity against human TK10 cells assessed as cell growth at 10 uM after 48 hrs by sulforhodamine B assay; settings: TK-10, 48 h, read-out: Activity
CCRF-CEM = assay: Cytotoxicity against human CCRF-CEM cells assessed as cell growth at 10 uM after 48 hrs by sulforhodamine B assay; settings: read-out: Activity
OVCAR-3 = assay: Cytotoxicity against human OVCAR-3 cells assessed as cell growth at 10 uM after 48 hrs by sulforhodamine B assay; settings: OVCAR-3, 48 h, read-out: Activity
NCI-H23 = assay: Cytotoxicity against human NCI-H23 cells assessed as cell growth at 10 uM after 48 hrs by sulforhodamine B assay; settings: NCI-H23, 48 h, read-out: Activity
OVCAR-4 = assay: Cytotoxicity against human OVCAR4 cells after 48 hrs by sulforhodamine B assay; settings: OVCAR-4, 48 h
In short: (§1)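 Cells were plated at 5000–40,000/well according to doubling time and preincubated 24 h at 37 °C, 5% CO2. Time-zero plates were TCA-fixed. DMSO stocks were diluted in medium with gentamycin to five concentrations (10-fold or ½ log series) plus control, then incubated 48 h. Adherent cells were fixed with cold TCA (suspension cells with 16% final), stained with SRB, and read at 515 nm. GI50, TGI and LC50 were calculated per line.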

SF-268 = assay: Cytotoxicity against human SF268 cells assessed as cell growth at 10 uM after 48 hrs by sulforhodamine B assay; settings: SF-268, 48 h, read-out: Activity
M14 = assay: Cytotoxicity against human M14 cells assessed as cell growth at 10 uM after 48 hrs by sulforhodamine B assay; settings: M14, 48 h, read-out: Activity
K562 = assay: Cytotoxicity against human K562 cells assessed as cell growth at 10 uM after 48 hrs by sulforhodamine B assay; settings: K562, 48 h, read-out: Activity
[1] = Cytotoxicity against human renal cancer cells after 48 hrs by sulforhodamine B assay; settings: Cancer cell lines
In short: (§2)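 Cells plated at 5000–40,000/well according to doubling time, then held 24 h at 37 °C, 5% CO2, with time-zero plates TCA-fixed. DMSO stocks (400× top concentration) were diluted in medium containing 50 μg/ml gentamycin, giving five 10-fold or ½-log concentrations. After 48 h, adherent cells were fixed in 10% TCA and suspension cells in 16% TCA (final), stained with 0.4% SRB, read at 515 nm. GI50, TGI and LC50 were calculated per cell line.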

BT-549 = assay: Cytotoxicity against human BT549 cells assessed as cell growth at 10 uM after 48 hrs by sulforhodamine B assay; settings: BT-549, 48 h, read-out: Activity
NCI-H522 = assay: Cytotoxicity against human NCI-H522 cells assessed as cell growth at 10 uM after 48 hrs by sulforhodamine B assay; settings: NCI-H522, 48 h, read-out: Activity
LOX IMVI = assay: Cytotoxicity against human LOXIMVI cells assessed as cell growth at 10 uM after 48 hrs by sulforhodamine B assay; settings: read-out: Activity
ACHN = assay: Cytotoxicity against human ACHN cells assessed as cell growth at 10 uM after 48 hrs by sulforhodamine B assay; settings: read-out: Activity
[2] = Cytotoxicity against human prostate cancer cells after 48 hrs by sulforhodamine B assay; settings: Cancer cell lines; in short: as §2
MCF7 = assay: Cytotoxicity against human MCF7 cells assessed as cell growth at 10 uM after 48 hrs by sulforhodamine B assay; settings: MCF7, 48 h, read-out: Activity
RXF 393 = assay: Cytotoxicity against human RXF393 cells assessed as cell growth at 10 uM after 48 hrs by sulforhodamine B assay; settings: RXF 393, 48 h, read-out: Activity
SNB-19 = assay: Cytotoxicity against human SNB19 cells assessed as cell growth at 10 uM after 48 hrs by sulforhodamine B assay; settings: SNB-19, 48 h, read-out: Activity
[3] = Cytotoxicity against human lung cancer cells after 48 hrs by sulforhodamine B assay; settings: Cancer cell lines; in short: as §2
Malme-3M = assay: Cytotoxicity against human MALME-3M cells assessed as cell growth at 10 uM after 48 hrs by sulforhodamine B assay; settings: read-out: Activity
NCI-H322M = assay: Cytotoxicity against human NCI-H322M cells assessed as cell growth at 10 uM after 48 hrs by sulforhodamine B assay; settings: read-out: Activity
MDA-MB-435 = assay: Cytotoxicity against human MDA-MB-435 cells assessed as cell growth at 10 uM after 48 hrs by sulforhodamine B assay; settings: MDA-MB-435, 48 h, read-out: Activity
HOP-62 = assay: Cytotoxicity against human HOP62 cells assessed as cell growth at 10 uM after 48 hrs by sulforhodamine B assay; settings: HOP-62, 48 h, read-out: Activity
MOLT-4 = assay: Cytotoxicity against human MOLT4 cells assessed as cell growth at 10 uM after 48 hrs by sulforhodamine B assay; settings: MOLT-4, 48 h, read-out: Activity
MDA-MB-231 = assay: Cytotoxicity against human MDA-MB-231 cells assessed as cell growth at 10 uM after 48 hrs by sulforhodamine B assay; settings: MDA-MB-231, 48 h, read-out: Activity
HOP-92 = assay: Cytotoxicity against human HOP92 cells assessed as cell growth at 10 uM after 48 hrs by sulforhodamine B assay; settings: HOP-92, 48 h, read-out: Activity
[4] = Cytotoxicity against human CNS cancer cells after 48 hrs by sulforhodamine B assay; settings: Cancer cell lines; in short: as §1
KM12 = assay: Cytotoxicity against human KM12 cells assessed as cell growth at 10 uM after 48 hrs by sulforhodamine B assay; settings: KM12, 48 h, read-out: Activity
[5] = Cytotoxicity against human breast cancer cells after 48 hrs by sulforhodamine B assay; settings: Cancer cell lines; in short: as §2
DU-145 = assay: Cytotoxicity against human DU145 cells assessed as cell growth at 10 uM after 48 hrs by sulforhodamine B assay; settings: DU-145, 48 h, read-out: Activity
COLO 205 = assay: Cytotoxicity against human COLO205 cells assessed as cell growth at 10 uM after 48 hrs by sulforhodamine B assay; settings: COLO 205, 48 h, read-out: Activity
[6] = read-out: LC50 (the source's name)

Molecule `Cc1cc(=O)n(C(=O)COc2ccc3c(-c4ccccc4)cc(=O)oc3c2C)[nH]1` has a growth at 10 µM (SK-OV-3) of 15.9%, a growth at 10 µM (HT-29) of -44.2% and a growth at 10 µM (NCI-H460) of 10.9%. For the same molecule, the growth at 10 µM (TK-10) was -33.4%, the growth at 10 µM (CCRF-CEM) was 13.5% and the growth at 10 µM (OVCAR-3) was -61.1%. For the same molecule, the growth at 10 µM (NCI-H23) was 1.86%, the GI50 (OVCAR-4) was 1.95 µM and the TGI (OVCAR-4) was 4.73 µM. For the same molecule, the growth at 10 µM (SF-268) was 2.94%, the growth at 10 µM (M14) was 17.6% and the growth at 10 µM (K562) was -24.1%. The GI50 [1] was 10.7 µM, the TGI [1] was 21.4 µM and the CC50 [1, 6] was 55.2 µM. For the same molecule, the growth at 10 µM (BT-549) was -65.8%, the growth at 10 µM (NCI-H522) was -39.2% and the growth at 10 µM (LOX IMVI) was -61.8%. For the same molecule, the growth at 10 µM (ACHN) was 41.6%, the GI50 [2] was 2.38 µM and the TGI [2] was 5.75 µM. It also gave a CC50 [2, 6] of 29.4 µM, a growth at 10 µM (MCF7) of -14.4% and a growth at 10 µM (RXF 393) of -37%. For the same molecule, the growth at 10 µM (SNB-19) was 33.6%, the GI50 [3] was 3.69 µM and the TGI [3] was 37.4 µM. The CC50 [3, 6] was 65.1 µM, the growth at 10 µM (Malme-3M) was -8.61% and the growth at 10 µM (NCI-H322M) was -24.7%. It also gave a growth at 10 µM (MDA-MB-435) of -39.6%, a growth at 10 µM (HOP-62) of -18.6% and a growth at 10 µM (MOLT-4) of 22.7%. It also gave a growth at 10 µM (MDA-MB-231) of -30%, a growth at 10 µM (HOP-92) of -64.4% and a GI50 [4] of 2.58 µM. The TGI [4] was 8.85 µM, the CC50 [4, 6] was 27.7 µM and the growth at 10 µM (KM12) was -12%. For the same molecule, the GI50 [5] was 4.23 µM, the TGI [5] was 33.7 µM and the CC50 [5, 6] was 87.5 µM. It also gave a growth at 10 µM (DU-145) of -56.3% and a growth at 10 µM (COLO 205) of 6.21%.

Reference: ChEMBL document CHEMBL1240439, “Synthesis and docking studies of novel benzopyran-2-ones with anticancer activity” (2010)
